Assay results published in article PMC4561207 (Child's nervous system : ChNS : official journal of the …, 2015).

Experiment: Adverse events regardless of attribution
Assay type: in vivo, human
Summary of the method: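 Children with recurrent/refractory CNS tumours took oral drug once daily, continuously, in 28-day cycles. Dosing was stratified by EIACD use, with start/escalation levels 20–40 mg/m² (no EIACD) or 15–32 mg/m² (EIACD). Monitoring included weekly exam, serum chemistries, CBC and urine protein for 8 weeks, and TSH before each cycle. Events other than hypertension were graded by CTCAE v3, later v4.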

For `COc1cc2c(Oc3ccc4[nH]c(C)cc4c3F)ncnc2cc1OCCCN1CCCC1` [cediranib, Cediranib], the “Anemia, events (patients)” value (grade 3 AE) was 2(2), the “Aspartate aminotransferase increased, events (patients)” value (shortened to “Aspartate aminotransferase increased”) (grade 3 AE) was 2(2) and the “Blurred vision, events (patients)” value (grade 3 AE) was 1(1). For the same molecule, the “Capillary leak syndrome, events (patients)” value (grade 3 AE) was 1(1), the “Chest wall pain, events (patients)” value (grade 3 AE) was 1(1) and the “Confusion, events (patients)” value (grade 3 AE) was 1(1). For the same molecule, the “Dehydration, events (patients)” value (grade 3 AE) was 4(4), the “Depressed level of consciousness, events (patients)” value (grade 3 AE) was 2(2) and the “Diarrhea, events (patients)” value (grade 3 AE) was 3(3). For the same molecule, the “Dysphasia, events (patients)” value (grade 3 AE) was 2(2), the “Enterocolitis, events (patients)” value (grade 3 AE) was 1(1) and the “Eye disorders - Other, specify, events (patients)” value (grade 3 AE) was 1(1). The “Fatigue, events (patients)” value (grade 3 AE) was 4(4), the “Headache, events (patients)” value (grade 3 AE) was 7(5) and the “Hydrocephalus, events (patients)” value (grade 3 AE) was 2(2). The “Hyperkalemia, events (patients)” value (grade 3 AE) was 1(1), the “Hypermagnesemia, events (patients)” value (grade 3 AE) was 1(1) and the “Hypernatremia, events (patients)” value (grade 3 AE) was 2(1). The “Hypertension, events (patients)” value (grade 3 AE) was 10(10), the “Hypertriglyceridemia, events (patients)” value (grade 3 AE) was 1(1) and the “Hypokalemia, events (patients)” value (grade 3 AE) was 3(2). For the same molecule, the “Hyponatremia, events (patients)” value (grade 3 AE) was 5(5), the “Lipase increased, events (patients)” value (grade 3 AE) was 1(1) and the “Lymphocyte count decreased, events (patients)” value (“Lymphocyte count decreased” below) (grade 3 AE) was 5(3). The “Mucositis oral, events (patients)” value (grade 3 AE) was 1(1), the “Nausea, events (patients)” value (grade 3 AE) was 3(3) and the “Neutrophil count decreased, events (patients)” value (grade 3 AE) was 2(2). For the same molecule, the “Oral pain, events (patients)” value (grade 3 AE) was 2(2), the “Palmar-plantar erythrodysesthesia syndrome, events (patients)” value (grade 3 AE) was 3(3) and the “Peripheral motor neuropathy, events (patients)” value (grade 3 AE) was 2(2). For the same molecule, the “Proteinuria, events (patients)” value (grade 3 AE) was 3(3), the “Reversible posterior leukoencephalopathy syndrome, events (patients)” value (grade 3 AE) was 1(1) and the “Seizure, events (patients)” value (grade 3 AE) was 3(3). The “Vomiting, events (patients)” value (grade 3 AE) was 2(2), the “Weight loss, events (patients)” value (grade 3 AE) was 1(1) and the “White blood cell decreased, events (patients)” value (grade 3 AE) was 1(1). The “Alanine aminotransferase increased, events (patients)” value (grade 4 AE) was 1(1), the “Aspartate aminotransferase increased” value (grade 4 AE) was 1(1) and the “Hypernatremia, events (patients)” value (grade 4 AE) was 2(1). The “Hyponatremia, events (patients)” value (grade 4 AE) was 1(1), the “Hypothyroidism, events (patients)” value (grade 4 AE) was 1(1) and the “Lymphocyte count decreased” value (grade 4 AE) was 1(1). The “Nervous system disorders - Other, specify, events (patients)” value (grade 4 AE) was 1(1), the “Papilledema, events (patients)” value (grade 4 AE) was 1(1) and the “Seizure, events (patients)” value (grade 4 AE) was 1(1). The “Abdominal pain, events (patients)” value (total AE) was 11(11), the “Acidosis, events (patients)” value (total AE) was 7(5) and the “Alanine aminotransferase increased, events (patients)” value (total AE) was 70(30). For the same molecule, the “Alkaline phosphatase increased, events (patients)” value (total AE) was 4(3), the “Anal mucositis, events (patients)” value (total AE) was 1(1) and the “Anal pain, events (patients)” value (total AE) was 1(1). The “Anemia, events (patients)” value (total AE) was 7(6), the “Anorexia, events (patients)” value (total AE) was 15(12) and the “Arthralgia, events (patients)” value (total AE) was 1(1). For the same molecule, the “Aspartate aminotransferase increased” value (total AE) was 45(23), the “Back pain, events (patients)” value (total AE) was 5(4) and the “Blood bilirubin increased, events (patients)” value (total AE) was 18(10). The “Blurred vision, events (patients)” value (total AE) was 1(1), the “Bone pain, events (patients)” value (total AE) was 3(2) and the “Capillary leak syndrome, events (patients)” value (total AE) was 1(1). For the same molecule, the “Cardiac troponin I increased, events (patients)” value (total AE) was 1(1), the “Chest wall pain, events (patients)” value (total AE) was 2(2) and the “Cholesterol high, events (patients)” value (total AE) was 1(1). The “Chronic kidney disease, events (patients)” value (total AE) was 1(1), the “Confusion, events (patients)” value (total AE) was 2(2) and the “Constipation, events (patients)” value (total AE) was 9(4). The “Cough, events (patients)” value (total AE) was 5(4), the “Creatinine increased, events (patients)” value (total AE) was 5(3) and the “Dehydration, events (patients)” value (total AE) was 8(7). The “Depressed level of consciousness, events (patients)” value (total AE) was 2(2), the “Depression, events (patients)” value (total AE) was 3(3) and the “Diarrhea, events (patients)” value (total AE) was 63(32). For the same molecule, the “Dizziness, events (patients)” value (total AE) was 5(3), the “Dry mouth, events (patients)” value (total AE) was 1(1) and the “Dry skin, events (patients)” value (total AE) was 1(1). The “Dyspepsia, events (patients)” value (total AE) was 4(4), the “Dysphasia, events (patients)” value (total AE) was 3(3) and the “Edema face, events (patients)” value (total AE) was 1(1). For the same molecule, the “Edema limbs, events (patients)” value (total AE) was 2(2), the “Endocrine disorders - Other, specify, events (patients)” value (total AE) was 2(2) and the “Enterocolitis, events (patients)” value (total AE) was 1(1). The “Epistaxis, events (patients)” value (total AE) was 6(5), the “Eye disorders - Other, specify, events (patients)” value (total AE) was 2(2) and the “Fatigue, events (patients)” value (total AE) was 25(20). For the same molecule, the “Fecal incontinence, events (patients)” value (total AE) was 2(2), the “Fever, events (patients)” value (total AE) was 3(3) and the “Flushing, events (patients)” value (total AE) was 3(1). The “GGT increased, events (patients)” value (total AE) was 1(1), the “Gastritis, events (patients)” value (total AE) was 2(2) and the “Gastrointestinal disorders - Other, specify, events (patients)” value (total AE) was 2(2). For the same molecule, the “Headache, events (patients)” value (total AE) was 38(19), the “Hematuria, events (patients)” value (total AE) was 5(3) and the “Hemoglobin increased, events (patients)” value (total AE) was 12(6). The “Hoarseness, events (patients)” value (total AE) was 1(1), the “Hydrocephalus, events (patients)” value (total AE) was 4(3) and the “Hypercalcemia, events (patients)” value (total AE) was 6(3). For the same molecule, the “Hyperglycemia, events (patients)” value (total AE) was 22(16), the “Hyperkalemia, events (patients)” value (total AE) was 4(4) and the “Hypermagnesemia, events (patients)” value (total AE) was 15(9). For the same molecule, the “Hypernatremia, events (patients)” value (total AE) was 16(5), the “Hypertension, events (patients)” value (total AE) was 59(38) and the “Hyperthyroidism, events (patients)” value (total AE) was 2(2). For the same molecule, the “Hypertriglyceridemia, events (patients)” value (total AE) was 1(1), the “Hypoalbuminemia, events (patients)” value (total AE) was 34(17) and the “Hypocalcemia, events (patients)” value (total AE) was 26(16). For the same molecule, the “Hypoglycemia, events (patients)” value (total AE) was 6(5), the “Hypokalemia, events (patients)” value (total AE) was 23(18) and the “Hypomagnesemia, events (patients)” value (total AE) was 9(7). The “Hyponatremia, events (patients)” value (total AE) was 29(13), the “Hypophosphatemia, events (patients)” value (total AE) was 21(13) and the “Hypothyroidism, events (patients)” value (total AE) was 21(15). For the same molecule, the “Hypoxia, events (patients)” value (total AE) was 1(1), the “INR increased, events (patients)” value (total AE) was 1(1) and the “Intracranial hemorrhage, events (patients)” value (total AE) was 4(4). The “Investigations - Other, specify, events (patients)” value (total AE) was 2(2), the “Joint effusion, events (patients)” value (total AE) was 1(1) and the “Leukoencephalopathy, events (patients)” value (total AE) was 1(1). The “Lipase increased, events (patients)” value (total AE) was 2(1), the “Lymphocyte count decreased” value (total AE) was 31(13) and the “Malaise, events (patients)” value (total AE) was 3(1). For the same molecule, the “Mucositis oral, events (patients)” value (total AE) was 4(4), the “Myalgia, events (patients)” value (total AE) was 3(3) and the “Nausea, events (patients)” value (total AE) was 25(16). The “Nervous system disorders - Other, specify, events (patients)” value (total AE) was 4(4), the “Neutrophil count decreased, events (patients)” value (total AE) was 23(11) and the “Non-cardiac chest pain, events (patients)” value (total AE) was 3(3). The “Oral pain, events (patients)” value (total AE) was 4(4), the “Pain in extremity, events (patients)” value (total AE) was 9(7) and the “Pain, events (patients)” value (total AE) was 4(4). The “Palmar-plantar erythrodysesthesia syndrome, events (patients)” value (total AE) was 17(7), the “Papilledema, events (patients)” value (total AE) was 1(1) and the “Pericardial effusion, events (patients)” value (total AE) was 1(1). The “Peripheral motor neuropathy, events (patients)” value (total AE) was 4(4), the “Platelet count decreased, events (patients)” value (total AE) was 26(18) and the “Pleural effusion, events (patients)” value (total AE) was 1(1). For the same molecule, the “Proteinuria, events (patients)” value (total AE) was 40(21), the “Rash acneiform, events (patients)” value (total AE) was 2(2) and the “Rash maculo-papular, events (patients)” value (total AE) was 6(5). The “Rectal pain, events (patients)” value (total AE) was 1(1), the “Renal and urinary disorders - Other, specify, events (patients)” value (total AE) was 1(1) and the “Respiratory, thoracic and mediastinal disorders - Other, specify, events (patients)” value (total AE) was 2(2). For the same molecule, the “Reversible posterior leukoencephalopathy syndrome, events (patients)” value (total AE) was 2(1), the “Seizure, events (patients)” value (total AE) was 7(6) and the “Serum amylase increased, events (patients)” value (total AE) was 1(1). For the same molecule, the “Skin and subcutaneous tissue disorders - Other, specify, events (patients)” value (total AE) was 2(2), the “Skin ulceration, events (patients)” value (total AE) was 2(2) and the “Stomach pain, events (patients)” value (total AE) was 3(3). For the same molecule, the “Urinary frequency, events (patients)” value (total AE) was 2(2), the “Urinary retention, events (patients)” value (total AE) was 3(3) and the “Vascular disorders - Other, specify, events (patients)” value (total AE) was 2(2). For the same molecule, the “Voice alteration, events (patients)” value (total AE) was 2(2), the “Vomiting, events (patients)” value (total AE) was 41(21) and the “Weight loss, events (patients)” value (total AE) was 5(5). The “White blood cell decreased, events (patients)” value (total AE) was 23(14).
